Laboratory results: ChEMBL document CHEMBL4152277, “Structure-activity relationships of β-hairpin mimics as modulators of amyloid β-peptide aggregation” (Eur J Med Chem, 2018)
Active and inactive are the calls of the source. No cut-off for these calls is given here.

Key:
[1] = target: Amyloid-beta precursor protein (Homo sapiens) (UniProt P05067); test: Inhibition of amyloid beta (1 to 42) (unknown origin) aggregation assessed as increase in time of half-life of aggregation at 100 uM using compound dissolved in DMSO measured after 42 hrs by Thioflavin T fluorescence assay relative to control; design: scale not given: the % may be the effect or the level left
Amyloid-beta precursor protein (Homo sapiens), sequence (P05067 whole entry): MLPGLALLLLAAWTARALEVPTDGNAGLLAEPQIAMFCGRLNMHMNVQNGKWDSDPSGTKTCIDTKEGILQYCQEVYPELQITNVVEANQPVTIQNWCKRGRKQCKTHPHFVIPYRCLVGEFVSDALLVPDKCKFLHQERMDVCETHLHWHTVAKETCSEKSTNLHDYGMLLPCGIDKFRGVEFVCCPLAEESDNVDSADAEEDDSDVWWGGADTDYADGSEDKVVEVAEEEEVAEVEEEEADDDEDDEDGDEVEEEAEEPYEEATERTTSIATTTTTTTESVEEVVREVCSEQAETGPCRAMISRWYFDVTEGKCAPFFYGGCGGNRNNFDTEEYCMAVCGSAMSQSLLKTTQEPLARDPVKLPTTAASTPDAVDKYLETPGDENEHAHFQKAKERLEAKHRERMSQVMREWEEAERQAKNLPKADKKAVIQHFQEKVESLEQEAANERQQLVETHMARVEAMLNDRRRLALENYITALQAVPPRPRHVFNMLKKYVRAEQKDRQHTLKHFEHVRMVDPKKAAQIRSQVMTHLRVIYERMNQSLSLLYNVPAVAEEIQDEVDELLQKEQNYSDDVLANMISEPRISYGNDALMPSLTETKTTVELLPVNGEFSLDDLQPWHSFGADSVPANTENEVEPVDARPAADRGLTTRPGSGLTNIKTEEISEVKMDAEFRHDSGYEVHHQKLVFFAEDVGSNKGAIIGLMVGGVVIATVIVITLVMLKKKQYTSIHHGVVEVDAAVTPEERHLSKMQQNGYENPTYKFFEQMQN
Outline: (§1)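 Aβ1-42 dissolved in 1% aqueous ammonia at 1 mM, diluted to 0.2 mM in 10 mM Tris-HCl, 100 mM NaCl pH 7.4 just before use. Final 10 µM peptide added to 40 µM ThT with compound (final DMSO 0.5% v/v), room temperature. Triplicate wells, ex/em 440/480 nm for 42 h, read 2–4 times on different days. t1/2 extension and plateau F reduction are computed as % of peptide-alone values.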

[2] = target: Amyloid-beta precursor protein (Homo sapiens) (UniProt P05067); test: Inhibition of amyloid beta (1 to 42) (unknown origin) aggregation assessed as increase in time of half-life of aggregation at 10 uM using compound dissolved in DMSO measured after 42 hrs by Thioflavin T fluorescence assay relative to control; design: scale not given: the % may be the effect or the level left; outline: as §1
[3] = target: Amyloid-beta precursor protein (Homo sapiens) (UniProt P05067); test: Inhibition of amyloid beta (1 to 42) (unknown origin) aggregation assessed as reduction in intensity of fluorescence plateau of aggregation at 100 uM using compound dissolved in DMSO measured after 42 hrs by Thioflavin T fluorescence assay relative to control; design: scale not given: the % may be the effect or the level left; outline: as §1
[4] = target: Amyloid-beta precursor protein (Homo sapiens) (UniProt P05067); test: Inhibition of amyloid beta (1 to 42) (unknown origin) aggregation assessed as reduction in intensity of fluorescence plateau of aggregation at 10 uM using compound dissolved in DMSO measured after 42 hrs by Thioflavin T fluorescence assay relative to control; design: scale not given: the % may be the effect or the level left; outline: as §1
[5] = target: Amyloid-beta precursor protein (Homo sapiens) (UniProt P05067); test: Inhibition of amyloid beta (1 to 42) (unknown origin) aggregation at 100 uM after 42 hrs by uranyl acetate staining based transmission electron microscopic method
Outline: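 Samples are prepared as for ThT: 10 µM Aβ1-42 in 10 mM Tris-HCl, 100 mM NaCl pH 7.4, ±100 µM compound, incubated 42 h. Aliquots adsorbed 2 min on 300-mesh carbon grids, washed, dried, negatively stained 45 s and imaged by TEM.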

[6] = target: Amyloid-beta precursor protein (Homo sapiens) (UniProt P05067); test: Inhibition of amyloid beta (1 to 42) (unknown origin) aggregation assessed as increase in time of half-life of aggregation at 100 uM using compound dissolved in water measured after 42 hrs by Thioflavin T fluorescence assay relative to control; design: scale not given: the % may be the effect or the level left
Outline: (§2)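 ThT kinetics of 10 µM Aβ1-42 (from 1 mM ammonia stock, diluted in 10 mM Tris-HCl, 100 mM NaCl, pH 7.4) with 40 µM ThT at room temperature. Compound is dissolved in water (0.5% v/v) rather than DMSO and used at 10:1 compound/peptide. Fluorescence 440/480 nm over 42 h. t1/2 and plateau F are expressed as % change versus peptide alone.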

[7] = target: Amyloid-beta precursor protein (Homo sapiens) (UniProt P05067); test: Inhibition of amyloid beta (1 to 42) (unknown origin) aggregation assessed as increase in time of half-life of aggregation at 1 uM using compound dissolved in DMSO measured after 42 hrs by Thioflavin T fluorescence assay relative to control; outline: as §1
[8] = target: Amyloid-beta precursor protein (Homo sapiens) (UniProt P05067); test: Inhibition of amyloid beta (1 to 42) (unknown origin) aggregation assessed as reduction in intensity of fluorescence plateau of aggregation at 100 uM using compound dissolved in water measured after 42 hrs by Thioflavin T fluorescence assay relative to control; design: scale not given: the % may be the effect or the level left; outline: as §2
[9] = target: Amyloid-beta precursor protein (Homo sapiens) (UniProt P05067); test: Inhibition of amyloid beta (1 to 42) (unknown origin) aggregation assessed as reduction in intensity of fluorescence plateau of aggregation at 1 uM using compound dissolved in DMSO measured after 42 hrs by Thioflavin T fluorescence assay relative to control; design: scale not given: the % may be the effect or the level left; outline: as §1
[10] = target: Amyloid-beta precursor protein (Homo sapiens) (UniProt P05067); test: Inhibition of amyloid beta (1 to 42) (unknown origin) aggregation at 1 to 100 uM treated immediately or 3 hrs after fibrillization kinetics by Thioflavin T fluorescence assay
Outline: (§3)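 Same ThT set-up (10 µM Aβ1-42, 40 µM ThT, Tris-HCl/NaCl pH 7.4, room temperature, 440/480 nm), except compound is added at the start of kinetics or 3, 19 or 44 h after it. Tested at 1:1 and 10:1 compound/peptide ratios.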

[11] = target: Amyloid-beta precursor protein (Homo sapiens) (UniProt P05067); test: Inhibition of amyloid beta (1 to 42) (unknown origin) aggregation at 1 to 100 uM treated at 19 to 44 hrs after fibrillization kinetics by Thioflavin T fluorescence assay; outline: as §3
[12] = target: Amyloid-beta precursor protein (Homo sapiens) (UniProt P05067); test: Inhibition of amyloid beta (1 to 42) (unknown origin) oligomerization assessed as amyloid beta monomer level at 100 uM after 6 hrs by capillary electrophoresis method (reference value: 4%); design: scale not given: the % may be the effect or the level left
Outline: (§4)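 Aβ1-42 reconstituted at 100 µM final in 20 mM phosphate pH 7.4 with 2.5% v/v DMSO (compound stock or control), compound at 10:1 ratio. Profiles taken at 0, 2, 6 and 12 h. CE in fused silica capillary, 80 mM phosphate pH 7.4, −30 kV, 20°C, UV 190 nm. Monomer peak area is related to that of peptide alone at 0 h.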

[13] = target: Amyloid-beta precursor protein (Homo sapiens) (UniProt P05067); test: Inhibition of amyloid beta (1 to 42) (unknown origin) oligomerization assessed as amyloid beta monomer level at 100 uM after 12 hrs by capillary electrophoresis method (reference value: 0%); design: scale not given: the % may be the effect or the level left; outline: as §4
[14] = target: Amyloid-beta precursor protein (Homo sapiens) (UniProt P05067); test: Inhibition of amyloid beta (1 to 42) (unknown origin) oligomerization assessed as increase in amyloid beta monomer level at 100 uM up to 2 hrs by capillary electrophoresis method; outline: as §4

Compound | Activity [1] | Activity [2] | Activity [3] | Activity [4] | inhibition [5] | Activity [6] [%] | Activity [7] | Activity [8] [%] | Activity [9] | inhibition [10] | inhibition [11] | Activity [12] [%] | Activity [13] [%] | inhibition [14]
COc1ccc(NC(C)=O)cc1C(=O)NNC(=O)[C@H](CCCCNC(=O)OCc1ccccc1)NC(=O)[C@@H]1CCCN1[C@@H]1CN(C(=O)[C@@H](NC(=O)[C@H](C)NC(=O)OC(C)(C)C)C(C)C)CC[C@H]1NS(=O)(=O)c1ccc(C)cc1 | inactive | inactive | inactive | inactive | – | – | – | – | – | – | – | – | – | –
COc1ccc(NC(C)=O)cc1C(=O)NNC(=O)[C@H](CCCCN)NC(=O)[C@@H]1CCCN1[C@@H]1CN(C(=O)[C@@H](NC(=O)[C@H](C)NC(=O)OC(C)(C)C)C(C)C)CC[C@H]1NS(=O)(=O)c1ccc(C)cc1 | 59% | 23% | inactive | inactive | – | – | – | – | – | – | – | – | – | –
CSCC[C@H](NC(=O)[C@H](CC(C)C)NC(=O)CN)C(=O)N[C@H](C(=O)NCC(=O)N1CC[C@@H](NS(=O)(=O)c2ccc(C)cc2)[C@H](N2CCC[C@H]2C(=O)N[C@@H](CCCCN)C(=O)N[C@@H](CC(C)C)C(=O)N[C@H](C(=O)N[C@@H](Cc2ccccc2)C(=O)N[C@@H](Cc2ccccc2)C(N)=O)C(C)C)C1)C(C)C | inactive | inactive | 97% | 90% | – | – | – | – | – | – | – | – | – | –
COc1ccc(NC(C)=O)cc1C(=O)NNC(=O)[C@H](CCCCN)NC(=O)[C@@H]1CCCN1[C@@H]1CN(C(=O)[C@@H](NC(=O)[C@H](C)N)C(C)C)CC[C@H]1NS(=O)(=O)c1ccc(N)cc1 | 56% | 27% | 54% | inactive | Active | – | – | – | – | – | – | – | – | –
COc1ccc(NC(C)=O)cc1C(=O)NNC(=O)[C@H](CCCCN)NC(=O)[C@@H]1CCCN1[C@@H]1CN(C(=O)[C@@H](NC(=O)[C@H](C)N)C(C)C)CC[C@H]1NC(=O)OC(C)(C)C | 29% | 13% | 43% | inactive | – | – | – | – | – | – | – | – | – | –
COc1ccc(NC(C)=O)cc1C(=O)NNC(=O)[C@H](CCCCN)NC(=O)[C@@H]1CCCN1[C@@H]1CN(C(=O)[C@@H](NC(=O)[C@H](C)NC(=O)[C@@H](N)C(C)C)C(C)C)CC[C@H]1NS(=O)(=O)c1ccc(C)cc1 | 30% | inactive | 32% | inactive | – | 58 | inactive | 35 | inactive | – | – | – | – | –
COc1ccc(NC(C)=O)cc1C(=O)NNC(=O)[C@H](CCCCN)NC(=O)[C@@H]1CCCN1[C@@H]1CN(C(=O)[C@@H](NC(=O)[C@H](C)N)C(C)C)CC[C@H]1N | inactive | inactive | 18% | inactive | – | – | – | – | – | – | – | – | – | –
COc1ccc(NC(C)=O)cc1C(=O)NNC(=O)[C@H](CCCCN)NC(=O)[C@@H]1CCCN1[C@@H]1CN(C(=O)[C@@H](NC(=O)[C@H](C)N)C(C)C)CC[C@H]1NS(=O)(=O)c1ccc(C)cc1 | 76% | 36% | 66% | 38% | Active | 96 | inactive | 81 | 38% | Active | inactive | 49 | 31 | inactive
COC(=O)[C@@H]1CCCN1[C@@H]1CNCC[C@H]1NS(=O)(=O)c1ccc(C)cc1 | inactive | inactive | 23% | inactive | – | – | – | – | – | – | – | – | – | –
